The text below walks through data of ChEMBL document CHEMBL4622973, “Discovery of Potent Small-Molecule SIRT6 Activators: Structure-Activity Relationship and Anti-Pancreatic Ductal Adenocarcinoma Activity” (J Med Chem, 2020).

T1 sequence (Q8N6T7 whole entry): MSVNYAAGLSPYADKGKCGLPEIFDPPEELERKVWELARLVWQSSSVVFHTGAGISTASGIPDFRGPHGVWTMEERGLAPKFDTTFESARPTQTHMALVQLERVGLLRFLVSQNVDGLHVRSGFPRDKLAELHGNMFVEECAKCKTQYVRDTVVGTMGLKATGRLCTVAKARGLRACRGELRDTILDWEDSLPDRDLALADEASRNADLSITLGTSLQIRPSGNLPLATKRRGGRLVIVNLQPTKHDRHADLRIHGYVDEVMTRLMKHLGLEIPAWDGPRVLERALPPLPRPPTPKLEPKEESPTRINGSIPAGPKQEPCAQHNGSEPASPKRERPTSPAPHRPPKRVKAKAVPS

The first test has as its target T1, NAD-dependent protein deacylase sirtuin-6 (Homo sapiens, UniProt Q8N6T7). In words: Activation of N-terminal his-tagged human SIRT6 expressed in Escherichia coli M15 [pREP4] assessed as increase in peptide demyristoylation incubated for 120 mins using Ac-EALPKK(Myr)-AMC substrate by FDL assay relative to control. Put shortly:
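Demyristoylation: 1 µM recombinant SIRT6 preincubated with compound for 20 min at 37 °C in 50 mM Tris-HCl pH 8.0, BSA 1 mg/mL, 1 mM DTT, with 10 µM Ac-EALPKK(Myr)-AMC. Fluorescence read. Mean ± s.d., triplicate wells, three independent experiments.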
As to `O=C(NCc1ccc(F)cc1)c1cc(-c2cc3ccccc3o2)nc2ccccc12`, the EC1.5 amounted to 2.19 µM. Still for that read-out and setting: the figure for `O=C(NC(c1ccccc1)c1ccccn1)c1cc(-c2cc3ccccc3o2)nc2ccccc12` (centres undefined) is 7.59 µM; for `O=C(Nc1cc(C(F)(F)F)ccc1Cl)c1cc(-c2cc3ccccc3o2)nc2ccccc12` it is 0.85 µM.

With `COc1ccc(-c2cc(C(=O)Nc3ccc(Oc4ccccc4)cc3)c3ccccc3n2)cc1OC`, the EC1.5 was 6.47 µM.

For the compound `COc1ccc(-c2cc(C(=O)Nc3ccc(C(F)(F)F)cc3Cl)c3ccccc3n2)cc1OC`, the EC1.5 was determined as 7.53 µM.

The target in another test is T1, NAD-dependent protein deacylase sirtuin-6. In words: Activation of N-terminal his-tagged human SIRT6 expressed in Escherichia coli M15 [pREP4] assessed as increase in peptide demyristoylation at 20 uM incubated for 120 mins using Ac-EALPKK(Myr)-AMC substrate by FDL assay relative to control. Put shortly:
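Demyristoylation: 1 µM recombinant SIRT6 preincubated with compound for 20 min at 37 °C in 50 mM Tris-HCl pH 8.0, BSA 1 mg/mL, 1 mM DTT, with 10 µM Ac-EALPKK(Myr)-AMC. Started with 1 mM NAD and run 120 min at 37 °C. Developed 120 min at 37 °C with 5 mg/mL trypsin/8 mM nicotinamide. Fluorescence read. Mean ± s.d., triplicate wells, three independent experiments.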
For `O=C(NCc1ccc(F)cc1)c1cc(-c2cc3ccccc3o2)nc2ccccc12`, the Activity worked out at 482%. For `O=C(NC(c1ccccc1)c1ccccn1)c1cc(-c2cc3ccccc3o2)nc2ccccc12` (centres undefined), the Activity was determined as 321%. Consider `COc1cccc(NC(=O)c2cc(-c3ccc(OC)c(OC)c3)nc3ccccc23)c1`, for which the Activity worked out at 115%.

With `O=C(Nc1cc(C(F)(F)F)ccc1Cl)c1cc(-c2cc3ccccc3o2)nc2ccccc12`, the Activity came to 762%. Same read-out and setting: the result for `COc1ccc(-c2cc(C(=O)NC3CCCC3)c3ccccc3n2)cc1OC` reads 124%; that for `O=C(Nc1cc(C(F)(F)F)ccc1Cl)c1cc(-c2cccnc2)nc2ccccc12`, 85.6%; that for `COc1ccc(-c2cc(C(=O)Nc3ccc(Oc4ccccc4)cc3)c3ccccc3n2)cc1OC`, 239%.

In the case of `O=C(Nc1cc(C(F)(F)F)ccc1Cl)c1cc(-c2ccco2)nc2ccccc12`, the Activity was found to be 141%. Same read-out and setting: the figure for `COc1ccc(-c2cc(C(=O)Nc3cc(C(F)(F)F)ccc3Cl)c3ccccc3n2)cc1F` is 91.2%. Turning to `COc1ccc(-c2cc(C(=O)Nc3ccc(C(F)(F)F)cc3Cl)c3ccccc3n2)cc1OC`, the Activity amounted to 181%.

With `O=C(Nc1cc(C(F)(F)F)ccc1Cl)c1cc(C2CCCCC2)nc2ccccc12`, the Activity was 82.4%. On the same count and under the same terms, the figure for `COc1ccc(-c2cc(C(=O)Nc3ccc(F)c([N+](=O)[O-])c3)c3ccccc3n2)cc1OC` is 96.9%. For the compound `COc1ccc(-c2cc(C(=O)Nc3nc4ccc(S(C)(=O)=O)cc4s3)c3ccccc3n2)cc1OC`, the Activity turned out to be 83.4%. Regarding `COc1ccc(-c2cc(C(=O)Nc3ccccc3Br)c3ccccc3n2)cc1OC`, the Activity amounted to 128%. On to `COc1cc(NC(=O)c2cc(-c3ccc(OC)c(OC)c3)nc3ccccc23)cc(OC)c1`, for which the Activity is 103%. Regarding `O=C(Nc1ccc(Oc2ccccc2)cc1)c1cc(-c2cc3ccccc3o2)nc2ccccc12`, the Activity stood at 118%. Still for that read-out and setting: the result for `COc1ccc(-c2cc(C(=O)Nc3sc(C)c(C)c3C#N)c3ccccc3n2)cc1OC` reads 95.1%. As to `COc1ccc(-c2cc(C(=O)Nc3ccc(F)cc3[N+](=O)[O-])c3ccccc3n2)cc1OC`, the Activity came out at 65.7%. On the same count and under the same terms, the figure for `COC(=O)[C@H]1C2CCC(CC2)[C@@H]1NC(=O)c1cc(-c2ccc(OC)c(OC)c2)nc2ccccc12` is 128%; for `COc1ccc(-c2cc(C(=O)Nc3cc([N+](=O)[O-])ccc3Cl)c3ccccc3n2)cc1OC` it is 98.2%. As to `Cc1ccc(-c2cc(C(=O)Nc3cc(C(F)(F)F)ccc3Cl)c3ccccc3n2)cc1`, the Activity stood at 109%.

`COc1ccc(-c2cc(C(=O)Nc3ccc(C)cc3)c3ccccc3n2)cc1OC`: the Activity stood at 98.3%. Turning to `CCOC(=O)c1ccccc1NC(=O)c1cc(-c2ccc(OC)c(OC)c2)nc2ccccc12`, the Activity was found to be 118%. With `Cc1ccc(-c2cc(C(=O)Nc3cc(C(F)(F)F)ccc3Cl)c3ccccc3n2)c(C)c1`, the Activity came out at 92.3%.

For `COC(=O)c1c(-c2ccc(C)cc2)csc1NC(=O)c1cc(-c2ccc(OC)c(OC)c2)nc2ccccc12`, the Activity was 82.9%. On the same count and under the same terms, the figure for `COc1ccc(-c2cc(C(=O)Nc3cccc(F)c3)c3ccccc3n2)cc1OC` is 142%; for `COc1ccc(-c2cc(C(=O)Nc3cc(C(C)C)ccc3C)c3ccccc3n2)cc1OC` it is 131%. The same measure, in the same setting: the result for `COc1ccc(-c2cc(C(=O)N3CCN(C)CC3)c3ccccc3n2)cc1OC` reads 105%; that for `COc1ccc(-c2cc(C(=O)Nc3ccc(S(N)(=O)=O)cc3)c3ccccc3n2)cc1OC`, 131%. Regarding `COc1ccc(-c2cc(C(=O)Nc3ccc(Cl)cc3)c3ccccc3n2)cc1OC`, the Activity turned out to be 98.7%.

For the compound `CCN(CC)c1ccc(NC(=O)c2cc(-c3ccc(OC)c(OC)c3)nc3ccccc23)cc1`, the Activity came to 83.3%. Consider `COC(=O)c1c(NC(=O)c2cc(-c3ccc(OC)c(OC)c3)nc3ccccc23)sc(C)c1C`, for which the Activity was 101%. The same measure, in the same setting: the result for `COc1ccc(-c2cc(C(=O)Nc3cc(O)c(C(C)(C)C)cc3C(C)(C)C)c3ccccc3n2)cc1OC` reads 88.6%; that for `CCCNC(=O)c1cc(-c2ccc(OC)c(OC)c2)nc2ccccc12`, 99%.

Consider `COc1ccc(-c2cc(C(=O)Nc3ccc(C(C)(C)C)cc3)c3ccccc3n2)cc1OC`, for which the Activity turned out to be 124%. Regarding `COc1ccc(-c2cc(C(=O)Nc3ccc(C(F)(F)F)cc3)c3ccccc3n2)cc1OC`, the Activity came out at 142%.

On to `COc1ccc(-c2cc(C(=O)Nc3ccc4ccccc4c3)c3ccccc3n2)cc1OC`, for which the Activity was 139%. On the same count and under the same terms, the figure for `COc1cc([N+](=O)[O-])ccc1NC(=O)c1cc(-c2ccc(OC)c(OC)c2)nc2ccccc12` is 101%; for `Cc1ccc(-c2cc(C(=O)Nc3cc(C(F)(F)F)ccc3Cl)c3ccccc3n2)s1` it is 141%. Still for that read-out and setting: the figure for `COc1ccc(-c2cc(C(=O)Nc3ccccc3F)c3ccccc3n2)cc1OC` is 92.4%. Still for that read-out and setting: the result for `COc1ccc(-c2cc(C(=O)Nc3ccc(F)c(F)c3)c3ccccc3n2)cc1OC` reads 101%; that for `COc1ccc(-c2cc(C(=O)Nc3cccc(Cl)c3)c3ccccc3n2)cc1OC`, 104%; that for `COc1ccc(-c2cc(C(=O)NCc3ccccc3)c3ccccc3n2)cc1OC`, 107%. As for `O=C(Nc1cccc2ccccc12)c1cc(-c2cc3ccccc3o2)nc2ccccc12`, the Activity was found to be 119%. Still for that read-out and setting: the result for `COc1ccc(-c2cc(C(=O)Nc3nc(-c4ccc(Cl)cc4)cs3)c3ccccc3n2)cc1OC` reads 91%. Turning to `COc1ccc(-c2cc(C(=O)Nc3ccccc3Cl)c3ccccc3n2)cc1OC`, the Activity turned out to be 105%. As to `COc1ccc(-c2cc(C(=O)Nc3cc(S(N)(=O)=O)ccc3C)c3ccccc3n2)cc1OC`, the Activity came out at 95.5%. Same read-out and setting: the result for `COc1ccc(-c2cc(C(=O)Nc3ccc(F)cc3)c3ccccc3n2)cc1OC` reads 104%.

For `CCOC(=O)c1sc(NC(=O)c2cc(-c3ccc(OC)c(OC)c3)nc3ccccc23)nc1C`, the Activity was 90.3%.

For `COc1ccc(-c2cc(C(=O)Nc3ccc(C)c(Cl)c3)c3ccccc3n2)cc1OC`, the Activity came to 117%. On the same count and under the same terms, the figure for `COc1ccc(NC(=O)c2cc(-c3ccc(OC)c(OC)c3)nc3ccccc23)c([N+](=O)[O-])c1` is 87.2%. With `CCOc1ccc(NC(=O)c2cc(-c3cc4ccccc4o3)nc3ccccc23)cc1`, the Activity was 109%. As to `COC(=O)c1c(NC(=O)c2cc(-c3ccc(OC)c(OC)c3)nc3ccccc23)sc2c1CCCC2`, the Activity was 95.2%. Consider `CCOc1ccccc1NC(=O)c1cc(-c2ccc(OC)c(OC)c2)nc2ccccc12`, for which the Activity is 95.2%. Regarding `O=C(Nc1ccc(Cl)c(Cl)c1)c1cc(-c2cc3ccccc3o2)nc2ccccc12`, the Activity was 109%.

In the case of `O=C(Nc1cc(C(F)(F)F)ccc1Cl)c1cc(-c2cccs2)nc2ccccc12`, the Activity came out at 130%. Still for that read-out and setting: the result for `COc1ccc(-c2cc(C(=O)Nc3ccc(F)c(Cl)c3)c3ccccc3n2)cc1OC` reads 108%. For the compound `O=C(Nc1cc(C(F)(F)F)ccc1Cl)c1cc(C2CCCC2)nc2ccccc12`, the Activity is 76.4%.

As to `COc1ccc(-c2cc(C(=O)NC34CC5CC(CC(O)(C5)C3)C4)c3ccccc3n2)cc1OC`, the Activity was found to be 86.1%.
